The list is not random: actives were taken first. Their share in the collection is about 3.5%.
MrgX1 ag: activates human MrgX1 receptor signaling; Q96LB2; MrgX1-HEK293 cells, Fluo-4 calcium fluorescence, agonist mode; hits give high values; B-score at 10 µM; 0.44% of 310,000 active;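 active means calcium response B-score plate-corrected fluorescence ratio at least 3 library SD, with starting fluorescence B-score inside 5 SD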
Target sequence (Q96LB2 whole entry, looked up): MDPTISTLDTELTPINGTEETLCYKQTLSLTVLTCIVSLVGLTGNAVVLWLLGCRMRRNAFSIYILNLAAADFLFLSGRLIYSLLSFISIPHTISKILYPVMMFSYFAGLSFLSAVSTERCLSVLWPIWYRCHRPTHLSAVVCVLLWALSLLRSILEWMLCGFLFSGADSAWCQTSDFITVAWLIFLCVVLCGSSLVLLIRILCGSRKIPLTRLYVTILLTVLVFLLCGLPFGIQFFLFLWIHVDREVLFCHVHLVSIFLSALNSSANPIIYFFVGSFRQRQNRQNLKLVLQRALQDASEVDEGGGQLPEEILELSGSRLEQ
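Material: HEK293 cells stably expressing human MrgX1 receptor | Quantity: 15,000 cells per well | Times: Cells plated overnight, dye loaded 0.5 h 37 °C, 0.5 h room temperature | Measured by: Kinetic Fluo-4 NW fluorescence of intracellular calcium | Control set: Positive and negative controls per plate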
MrgX1 PAM: allosterically activates human MrgX1 receptor signaling | B-score at 10 µM | 0.63% of 310,000 active | AID 588675 | MrgX1-HEK293, Fluo-4 calcium flux, FDSS; hits give high values | Q96LB2;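 active means plate-corrected calcium response at least 3 library SD above typical, normal starting fluorescence, not activating the receptor alone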;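 further: compound read alongside a low EC10 to EC30 dose of BAM8-22 agonist; peak minus trough fluorescence over baseline measured at the second addition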
RGS4 block: inhibitors of human RGS4. 0.45% of 310,000 active. B-score at 10 µM. AID 463165. P49798. HEK293 M3R/RGS4 inducible, Fluo-4 calcium flux; hits give high values; triggered by carbachol at its EC20;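 active means B-score, a plate-corrected calcium signal, over three deviations above library mean, with baseline fluorescence within five deviations of library mean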;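 further: RGS4 expression induced by doxycycline in cells with stable M3 receptor; B-score is computed from the integrated fluorescence ratio over baseline after carbachol; higher B-score means a larger calcium signal and so more RGS4 inhibition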
Target sequence (P49798 whole entry, looked up): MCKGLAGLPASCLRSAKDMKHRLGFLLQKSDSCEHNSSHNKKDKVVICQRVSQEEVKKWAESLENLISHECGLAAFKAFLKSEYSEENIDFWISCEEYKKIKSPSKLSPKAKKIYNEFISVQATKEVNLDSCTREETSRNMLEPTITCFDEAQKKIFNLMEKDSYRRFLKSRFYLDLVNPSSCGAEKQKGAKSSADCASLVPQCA
MrgX1 antagonist: human MrgX1 receptor antagonism, primary screen; Q96LB2; MRGX1-HEK293 calcium flux, Fluo-4, BAM8-22 antagonism; hits give low values; B-score at 10 µM; 1.3% of 310,000 active; AID 588676;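 active means calcium-response B-score plate-corrected more than 3 library SD below zero, starting fluorescence within 5 deviations, no agonist response on first addition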;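 further: peak minus trough fluorescence over baseline after final BAM8-22 challenge near maximal dose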
RGS4 pot: RGS4 potentiation or activation | HEK293 M3R/inducible RGS4, carbachol calcium flux Fluo4; hits give low values | B-score at 10 µM | 0.92% of 310,000 active | AID 463111;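 active means B-score of the integrated calcium signal more than 4 SD below the library mean, with starting fluorescence not abnormally high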;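 further: negative B-score means reduced calcium response which marks RGS4 activation or potentiation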
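Reagent: ECmax carbachol challenge; Test system: M3R-expressing HEK293 line, RGS4 induced by doxycycline; Schedule: overnight RGS4 induction, 30 min dye load 37 °C, 20 min compound RT; Detection: calcium dye Fluo4 fluorescence; Read-out: Agonist-evoked peak-minus-minimum fluorescence over baseline, integrated ratio, B score.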
Large screens that a line does not name were inactive.

Cc1ccccc1OCC(=O)N/N=C/c1ccc2c(c1)OCCO2	MrgX1 PAM 6.5
COc1cc(C(O)P(=O)(OCC(C)C)c2ccc(N(C)C)cc2)cc(OC)c1OC (stereo unspecified)	none
CO/N=C(\CCC(=O)O)c1cccs1	none
Cc1cc2c(=O)oc(-c3ccccc3Br)nc2s1	none (no result: MrgX1 ag, MrgX1 PAM, MrgX1 antagonist)
Oc1c(Cl)cc(Cl)cc1Sc1cc(Cl)cc(Cl)c1O	MrgX1 ag 30
CCCCn1c(Cc2ccccc2)n[nH]c1=S	RGS4 pot -7.4
CCOC(=O)c1sc(=S)n(Cc2ccccc2)c1N	MrgX1 ag 47.3
O=S(=O)(c1ccc(Br)s1)N1CCNCC1	none
C#CCOCCOCCOCCNc1nc(N2CCN(C(=O)[C@H](CCCCN)n3cc(C(N)CO)nn3)CC2)nc(N2CCN(C(=O)[C@H](CCC(=O)O)n3cc(C(N)[C@H](C)CC)nn3)CC2)n1 (stereo partly specified)	MrgX1 antagonist -4.53
Oc1cccc(C(Nc2nccs2)c2ccc3cccnc3c2O)c1 (stereo unspecified)	RGS4 pot -7
CC(=O)Nc1ccc(C(=O)N/N=C/c2ccccc2OC(=O)c2ccc(Cl)cc2)cc1	RGS4 pot -7.3
Cc1cc(Cl)ccc1Oc1ncnc2oc(-c3ccccc3)cc12	MrgX1 PAM 11.5
Fc1ccc(Nc2nnc(C(F)(F)F)s2)cc1	none
CCOc1ccc(CN2CCNC(=O)C2CC(=O)NCCN2CCOC2=O)cc1 (stereo unspecified)	none
CCc1cc(=O)oc2cc(OC(=O)CN3C(=O)NC4(CCCC4)C3=O)ccc12	MrgX1 antagonist -6.9
CCOc1ccccc1NC(=S)Nn1cnnc1	none
CN1CCN(/N=C/c2c3ccccc3c(Cl)c3ccccc23)CC1	MrgX1 PAM 9.3
O=C(NCc1cccc(Cl)c1)c1ccc(N2CC3CC(C2)c2cccc(=O)n2C3)c(NC(=O)c2cccnc2)c1 (stereo unspecified)	none
COc1ccc2c(c1)c1nc3ccccc3nc1n2Cc1ccc(OC(C)C)c(OC)c1	MrgX1 antagonist -6.7
CCCC(=NC(C)CC)C1=C(O)CC(c2ccccc2)CC1=O (stereo unspecified)	none
C/C(CC(=O)Nc1ccc2c(c1)OCCO2)=N\NC(=O)COc1ccc(C)cc1Br	none
CC1=C(C(N)=O)C(c2ccccc2F)n2nc(CCCO)nc2N1 (stereo unspecified)	none
Cc1ccc(-c2nc3ccccc3[nH]2)cc1NC(=S)NC(=O)c1ccccc1Br	RGS4 pot -7.1
COc1ccc(NC(=O)COc2coc(CN3CCN(c4ccccc4)CC3)cc2=O)cc1	MrgX1 antagonist -5.7
C/C(=C/CCC(C)[C@H]1CC[C@@]2(C)C3=C(CC[C@]12C)[C@@]1(C)CCC(=O)C(C)(C)[C@@H]1CC3)C(=O)O (stereo partly specified)	RGS4 pot -12
O=S(=O)(c1ccc(F)cc1)n1ccc(-c2cccc(OCc3ccc(Cl)cc3Cl)c2)n1	MrgX1 antagonist -8.1
CN(C)c1ccc(/C=C(\C#N)C(=O)Nc2nc3c(s2)CCN(Cc2ccccc2)C3)cc1	MrgX1 ag 49.6
CC(NC(=O)/C(C#N)=C/c1ccco1)c1ccccc1 (stereo unspecified)	none
Cc1cc(Cl)ccc1OCCCC(=O)N1CCN(S(=O)(=O)c2ccccc2)CC1	none
COc1ccc(CCNC(=O)c2csc3c2CCCC3)cc1	none
O=C(Cn1ncc2c3ccccc3n(Cc3ccc(F)cc3)c2c1=O)N1CCN(c2ncccn2)CC1	MrgX1 antagonist -8.12
Cc1ccc2c(c1)N(CC(=O)NCCCN1CCN(C)CC1)C(=O)CO2	none
CC(=O)Nc1ccc(S(=O)(=O)NC2CC(=O)N(c3ccc4c(c3)OCCO4)C2)cc1 (stereo unspecified)	none
CCCCCCn1c(COc2ccccc2F)nnc1SCC(=O)c1c(N)n(C)c(=O)n(C)c1=O	none
ClCC1=Nc2cccc3cccc(c23)N1	RGS4 block 8.7
COC(=O)c1cc(C(=O)NCCC(C)C)cc([N+](=O)[O-])c1	none
CC(=O)Nc1sc(C)c(C)c1C(=O)OCC(=O)N(CC(C)C)c1c(N)n(Cc2ccccc2)c(=O)[nH]c1=O	RGS4 pot -7.8
Cc1cc2ncn(C(=O)c3c(-c4c(Cl)cccc4Cl)noc3C)c2cc1C	RGS4 pot -7.2
C/C(=N\NC(=O)c1ccc(Cn2cc([N+](=O)[O-])cn2)o1)c1cccc(NC(=O)C(C)C)c1	MrgX1 antagonist -5.62
O=C(c1ccc2c(=O)n3c(nc2c1)CCCCC3)N1CCc2ccccc21	none
CCN(CCCNC(=O)CCCCn1c(=O)[nH]c2ccccc2c1=O)c1ccccc1	MrgX1 antagonist -5.03
Cc1cc(Br)ccc1OCCOCCN1CCCC1	none
COc1cccc(NC(=O)c2ccnc(N3CCC(C(=O)NCc4ccccc4OC)CC3)c2)c1	none
N#C/C(=C(/O)COc1ccccc1)c1nc2ccccc2s1	none
O=C(Nc1ccc(Oc2cccc(C(F)(F)F)c2)nc1)c1cccs1	none
CN1CCN(c2ccccc2NC(=O)c2ccc(-c3cccc(Cl)c3)o2)CC1	RGS4 pot -8.5
Cc1ccc(C(CNS(=O)(=O)c2ccc([N+](=O)[O-])cc2)N2CCN(C)CC2)cc1 (stereo unspecified)	none
Clc1cccc(-c2nc(NCc3cccnc3)c3ccccc3n2)c1	none
O=C(Nc1ccccc1N(C(=O)c1ccco1)S(=O)(=O)c1cccs1)c1ccco1	MrgX1 PAM 11.5
Cc1nonc1C(=O)N/N=C/c1cc2c(cc1Br)OCO2	MrgX1 antagonist -5.03
COc1ccc(CN(C)C(=O)c2cc(-c3ccccc3)nc3ccc(C)cc23)c(OC)c1OC	RGS4 pot -7.2
CCOC(=O)c1cnc2ccc(C(=O)OC)cc2c1NCCN1CCOCC1	none
CC12CCC(C/C1=N\OC(=O)c1ccc(F)cc1)C2(C)C (stereo unspecified)	MrgX1 PAM 8.45
Cc1noc2ncnc(Oc3cc(Cl)ccc3Cl)c12	none
Clc1ccc(CN2CCN(c3ncccn3)CC2)c(Cl)c1	none
Cc1ccc(N2C(=S)SC3CS(=O)(=O)CC32)cc1 (stereo unspecified)	MrgX1 antagonist -5.5
O=C(N/N=C/c1cc([N+](=O)[O-])ccc1O)c1cc(-c2ccccc2)nc2ccccc12	MrgX1 antagonist -6
CC1CCC(C(C)C)C(OC(=O)CSc2nnc(N)s2)C1 (stereo unspecified)	none
COc1ccccc1OCCCOc1ccc(/C=C2\SC(=O)NC2=O)cc1OC	RGS4 pot -7.7
Cn1c(SCC(=O)Nc2ccc3[nH]c(=O)[nH]c3c2)nnc1-c1ccccc1	none
Cc1coc2c(C)c3oc(=O)c(CCC(=O)NCCN4CCOCC4)c(C)c3cc12	RGS4 pot -7.02
Cc1nn(C)c(C)c1/C=C/C(=O)c1ccc(Cl)cc1Cl	none
COc1c2c(nc3occc13)C(CC=C(C)C)(OC)C(=O)C=C2 (stereo unspecified)	MrgX1 PAM 12
CN1C=CC=C/C1=C1\SC(=S)N(c2ccccc2)C1=O	none
S=C(NCCc1ccccc1)N/N=C/C1CCCCC1	MrgX1 PAM 9.1
CCOc1ccc(S(=O)(=O)Nc2ccc(C(=O)NCC3(N4CCCCC4)CCCCC3)cc2)cc1	MrgX1 antagonist -9.8

Compound activity deposited in PubChem BioAssay by Johns Hopkins Ion Channel Center.
